# CHRM4 antagonist – CHRM4 antagonism in calcium assay. CHO-hM4 cells, ACh EC80, Fluo-8 calcium fluorescence. inhibition, % at 3 µM. 360,000 compounds, 0.73% hits;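 active = inhibition above its plate's cutoff, the mean inhibition of sample wells plus 3 SD, cut at about 27% in these data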;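 note: 0% = acetylcholine EC80 with DMSO and 100% = DMSO without agonist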
# M4 PAM – CHRM4 positive allosteric modulation. 360,000 compounds, 0.4% hits. activation, % at 3 µM. CHO-K1 hM4/Gqi5, Fluo-8 calcium fluorescence, ACh EC20; 0% = ACh EC20, 100% = maximal ACh. P08173;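 active = activation above its plate's cutoff, the mean activation of sample wells plus 3 SD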
# CHRM5 agonist – agonists of human muscarinic M5 receptor (CHRM5); P08912; CHO-K1 hM5 cells, Fluo-8 calcium fluorescence; 0% DMSO wells, 100% maximal acetylcholine response; activation, % at 3 µM; 360,000 compounds, 0.19% hits;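 active = activation above the run's mean over test compounds plus 3 SD, cut at about 23% in these data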;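 note: signal is peak over basal fluorescence ratio across the kinetic read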
# Target sequence (P08912 whole entry, looked up): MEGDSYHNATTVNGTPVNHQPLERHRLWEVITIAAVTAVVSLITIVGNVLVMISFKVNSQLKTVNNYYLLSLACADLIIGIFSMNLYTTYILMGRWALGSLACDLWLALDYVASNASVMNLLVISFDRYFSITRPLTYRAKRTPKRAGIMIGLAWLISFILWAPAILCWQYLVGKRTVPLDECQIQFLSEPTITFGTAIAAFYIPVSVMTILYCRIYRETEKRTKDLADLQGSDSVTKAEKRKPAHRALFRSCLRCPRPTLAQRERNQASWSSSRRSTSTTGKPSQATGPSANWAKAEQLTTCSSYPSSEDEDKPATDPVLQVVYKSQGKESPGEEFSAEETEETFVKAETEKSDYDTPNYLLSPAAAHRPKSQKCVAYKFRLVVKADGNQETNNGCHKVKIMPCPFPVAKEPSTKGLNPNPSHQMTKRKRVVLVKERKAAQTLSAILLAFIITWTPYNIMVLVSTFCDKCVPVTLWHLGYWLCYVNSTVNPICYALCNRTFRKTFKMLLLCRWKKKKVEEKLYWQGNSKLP
# CHRM5 antagonist – CHRM5 antagonism in calcium assay; P08912; CHO-hM5 cells, Fluo-8 calcium fluorescence, ACh EC80; inhibition, % at 3 µM; 360,000 compounds, 0.59% hits; AID 624040;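 active = inhibition above a per-plate cutoff, the mean of that plate's test compounds plus 3 SD, cut at about 27% in these data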;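 note: 0% = acetylcholine EC80 with DMSO and 100% = DMSO without agonist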
# M5 PAM – potentiates acetylcholine response at human M5 receptor; CHO-K1 hM5, Fluo-8 calcium, ACh EC20 PAM; 0% = ACh EC20, 100% = ACh EC100; 360,000 compounds, 0.3% hits; P08912; activation, % at 3 µM;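 active = activation above the run cutoff, the mean activation of all test compounds plus 3 SD, cut at about 18% in these data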
#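 system = human M5 receptor in CHO-K1 cells | compound = one concentration, 3 µM final (nominal) | schedule = Post-acetylcholine fluorescence recording 140 s | signal = Fluo-8 calcium dye fluorescence, kinetic read | benchmarks = low control EC20 acetylcholine (0%), high control EC100 acetylcholine (100%) | repeats = singlicate, one well per test compound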
# M4 ag – CHRM4 agonism in calcium assay. CHO-K1 hM4/Gqi5, Fluo-8 calcium fluorescence; vehicle 0%, full acetylcholine response 100%. 360,000 compounds, 0.14% hits. activation, % at 3 µM. P08173. AID 624127;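 active = activation above the run mean over all test wells plus 3 SD, cut at about 32% in these data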;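 note: peak over basal fluorescence ratio per well then scaled between controls; 0% = DMSO wells and 100% = acetylcholine at EC100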
# An asterisk follows results filed as active; · = not tested or not shown; ! = not active in a repeat. A selection: hits, their analogues and other compounds. The true share with any hit is near 1.8%.
SMILES,CHRM4 antagonist,M4 PAM,CHRM5 agonist,CHRM5 antagonist,M5 PAM,M4 ag
CN1CCN(Cc2ccccc2Sc2ccccc2)CC1,95*,-38,-5,99*,-20,7
c1ccc(C(c2ccccc2)c2ccncc2)cc1,42*,-16,-11,37*,-38,5
CC(C)(C)c1nc(NCc2ccc3c(c2)OCO3)c2nnn(Cc3ccccc3Cl)c2n1,-3,28*,-1,1,-3,1
C(=NC12CN3CN(CN(C3)C1)C2)c1cccnc1,3,19*,0,-3,14,1
CCCC[N+]1(C)[C@@H]2CC(OC(=O)[C@H](CO)c3ccccc3)C[C@H]1[C@@H]1O[C@@H]12 (stereo partly drawn),92*,-19,-2,72*,-18,0
CCOC(=O)C1C(OC(=O)c2ccccc2)CC2CCC1N2C (stereo not drawn),-3,1,-2,-7,0,2
CC1(C)CCCN1CCC(C(N)=O)(c1ccccc1)c1ccccc1,98*,-10,-11,99*,-36,0
O=C(Nc1ccc(F)cc1)c1c(O)c2c(n(Cc3ccccc3)c1=O)CCCC2,14,21*,-1,-7,-3,2
CON(C)C(=O)Nc1ccc(Cl)cc1,2,16,0,-3,5,2
C[N+]1(C)[C@@H]2CC(OC(=O)[C@H](CO)c3ccccc3)C[C@H]1[C@@H]1O[C@@H]12 (stereo partly drawn),·,·,-1,98*,-18,·
COCCOC(=O)C1=C(N)Oc2c(c(=O)oc3ccccc23)[C@@]12C(=O)Nc1ccccc12,3,4,1,-9,6,2
COc1cc(Br)cc(CN2CCN(C)CC2)c1O,41*,-14,-6,10,-20,1
CC(C)(C)c1ccc(CSc2cnn(C(C)(C)C)c(=O)c2Cl)cc1,11,-4,12,28*,-12,12
Cc1ccc(-n2c(O)c(C=Nc3ccc(Br)cn3)c(=O)[nH]c2=O)cc1,-5,-1,0,-14,6,1
CCC(CO)(C(=O)OC1CC2CCC(C1)N2C)c1ccccc1 (stereo not drawn),100*,-17,-16,99*,-33,1
C[C@]12CC[C@H](OS(=O)(=O)O)CC1=CC[C@@H]1[C@@H]2CC[C@]2(C)C(=O)CC[C@@H]12,71*!,-1,0,3,-3,0
COc1ccc(-n2c(/C=C3/C(=O)Nc4ccccc43)nc3ccccc3c2=O)cc1,97*,4,5,1,-1,3
O=C(C[N+]12CCC(CC1)C(OC(=O)c1ccccc1)C2)c1ccc([N+](=O)[O-])cc1 (stereo not drawn),13,-21,-18,4,4,0
C=CCn1c(O)c(C(CC)=NC(C)c2ccccc2)c(=O)[nH]c1=O (stereo not drawn),-1,-2,2,-3,3,8
CC(C)[C@]12CC(=O)[C@H](C)[C@H]1C2,-6,0,0,0,2,1
C[N+]1([O-])[C@@H]2CC(OC(=O)[C@H](CO)c3ccccc3)C[C@H]1[C@@H]1O[C@@H]12 (stereo partly drawn),99*,-17,-1,98*,-18,2
CCOC(=O)[C@]12Cc3cc(C)ccc3[C@H]1N(C(C)C)C(=O)c1ccccc12,-8,20,-3,-12,22*,-2
C[N+]1(C)C2CC(OC(=O)[C@H](CO)c3ccccc3)CC1C1OC12 (stereo partly drawn),·,·,-2,99*,-18,·
COc1c(OP2(=S)OCC(C)(C)CO2)cnn(C2CCCCC2)c1=O,4,2,3,-4,1,3
CN(C)CC#CCC(O)(c1ccccc1)C1CCCC1 (stereo not drawn),87*,-34,-8,94*,-17,1
NC(Cc1ccc(Cl)cc1)c1csc(Nc2ncccn2)n1 (stereo not drawn),96*,-14,4,0,0,2
CN(C)c1ccc(-[n+]2c(-c3ccccc3)cc(-c3ccccc3)cc2-c2ccccc2)cc1,56*,-21,-4,78*,-16,18

# Bioassay records (PubChem)
